This is an account of results in article PMC3514014 (Molecular and biochemical parasitology, 2010).

Where a SMILES comes first, the peptide text is derived from it. Where no end group is shown, it is not given here. The star is where a group is joined. ACC = NC(=O)Cc1cc(=O)oc2cc(N*)ccc12; AMC = Cc1cc(=O)oc2cc(N*)ccc12

Test [1] addresses T1, recombinant DPAP1 (rDPAP1) (Plasmodium falciparum, UniProt Q8IIJ9).
T1 sequence (Q8IIJ9 28-209 limits assumed): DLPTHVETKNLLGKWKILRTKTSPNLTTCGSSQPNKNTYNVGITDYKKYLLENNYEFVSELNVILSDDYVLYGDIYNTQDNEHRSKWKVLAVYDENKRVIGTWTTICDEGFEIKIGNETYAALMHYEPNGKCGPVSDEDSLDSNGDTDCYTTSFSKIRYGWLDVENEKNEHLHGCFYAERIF
T1 sequence (Q8IIJ9 370-599 limits assumed): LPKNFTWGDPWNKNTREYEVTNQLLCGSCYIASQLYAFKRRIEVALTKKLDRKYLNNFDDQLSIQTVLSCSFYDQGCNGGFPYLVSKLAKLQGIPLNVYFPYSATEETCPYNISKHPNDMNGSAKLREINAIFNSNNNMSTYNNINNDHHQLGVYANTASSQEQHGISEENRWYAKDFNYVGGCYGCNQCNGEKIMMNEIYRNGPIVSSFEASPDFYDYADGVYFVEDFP
T1 sequence (Q8IIJ9 600-700 limits assumed): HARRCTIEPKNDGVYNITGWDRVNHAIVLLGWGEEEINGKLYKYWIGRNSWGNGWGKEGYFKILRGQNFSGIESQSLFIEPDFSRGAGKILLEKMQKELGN
The format is biochemical. To be noted: for hydrolysis of the substrate: recombinant DPAP1, concentrations up to 500 μM; for Km / kcat: rDPAP1, 25 °C, pH 6.0, 30 mM chloride, mean ± SD, triplicate, NH = no hydrolysis.

Test [2] addresses T2, native DPAP1 (nDPAP1) (Plasmodium falciparum, UniProt Q8IIJ9).
T2 sequence (Q8IIJ9 28-209 limits assumed): T1 sequence (Q8IIJ9 28-209 limits assumed)
T2 sequence (Q8IIJ9 370-599 limits assumed): T1 sequence (Q8IIJ9 370-599 limits assumed)
T2 sequence (Q8IIJ9 600-700 limits assumed): T1 sequence (Q8IIJ9 600-700 limits assumed)
In kind it is biochemical. Conditions: for hydrolysis of the substrate: native DPAP1, concentrations up to 500 μM; for kcat: nDPAP1, 25 °C, pH 6.0, 30 mM chloride, mean ± SD, triplicate, NH = no hydrolysis.

The subject of test [3] is recombinant human cathepsin C. The format is biochemical. Conditions: for Km / kcat: 25 °C, pH 6.0, 30 mM chloride, mean ± SD, triplicate.
For test [4], the target named is T1, recombinant DPAP1 (rDPAP1). The test is described as follows: Inhibition of recombinant DPAP1. The format is biochemical. The method in brief: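 Recombinant E. coli-expressed DPAP1-His6, activated by TEV cleavage, at 0.8 nM. Run at 25 °C in 50 mM sodium MES pH 6.0 with 2 mM dithiothreitol and 1 mM EDTA, total chloride held at 30 mM with NaCl. Fluorogenic release read against an AMC standard, in triplicate. Rates taken from linear progress-curve segments after ~15 min lag; Ki by Dixon method.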

Test [5] addresses T2, native DPAP1 (nDPAP1). Description: Inhibition of native DPAP1. In kind it is biochemical. To be noted: Fig. 4 and Fig. S4, stated in words.
Test [6] has as its system cathepsin C. The test is described as follows: Inhibition of cathepsin C under the DPAP1 assay conditions. Conditions: assay conditions used for DPAP1. The format is biochemical, human.
The subject of test [7] is cathepsin C. Conditions: cited from earlier work.
Test [8] relates to cathepsin C. To be noted: cited from earlier work. This is another data set of the same source.
Setting [9] is: recombinant DPAP1, Fig. 4 and Fig. S4, stated in words.

As for `N=C(N)NCCC[C@H](NC(=O)[C@@H](N)Cc1ccccc1)C(=O)Nc1ccc2c(CC(N)=O)cc(=O)oc2c1` [Phe-Arg-ACC] (H-Phe-Arg-{ACC}), the “hydrolysis of the substrate” value (in test [1]; on native DPAP1 (nDPAP1) [2]) was “no hydrolysis was observed” in each case. Also, the “kinetic behaviour as substrate” value in test [3] (Fig. S3) is on record as “substrate inhibition was observed”. In addition, the mode of inhibition entry in test [4] (rDPAP1, hydrolysis of Pro-Arg-AMC, Dixon analysis) is “purely competitive”. For the same compound, in test [4] (rDPAP1, inhibition of hydrolysis of Pro-Arg-AMC, Dixon analysis), the Ki turned out to be 2200 nM.

In the case of `CC[C@H](N)C(=O)NNC(=O)N[C@@H](CCc1ccccc1)C(=O)N[C@@H](C)Cc1cccc(F)c1` [compound 1, 1-(2S-2-aminobutanoyl)-4-{2S-N-[2S-3-(m-fluorophenyl)propan-2-yl-amide]-4-phenylbutan-2-yl-amide}semicarbazide], the Ki result (on native DPAP1 (nDPAP1) [5]; in test [4] (setting [9])) was “sub-nanomolar” throughout. For the same compound, the type of inhibition result in the test with cathepsin C [6] is recorded as “slow, tight-binding inhibitor”.

For `Cc1cc(=O)oc2cc(NC(=O)C(Cc3ccccc3)NC(=O)C(N)C(C)C)ccc12` (stereo not drawn) [Val-Phe-AMC] (H-Val-Phe-{AMC}; configuration not given here), in the test with cathepsin C [7], the “increase in kcat/Km relative to Pro-Phe-AMC” value was 10 fold.

For `N[C@@H](Cc1ccccc1)C(=O)N[C@@H](Cc1ccccc1)C(=O)O` [L-Phe-L-Phe] (H-Phe-Phe-OH), the “inhibition of cathepsin C” value in the test on cathepsin C [8] is on record as “competitively inhibited”.

For `Cc1cc(=O)oc2cc(NC(=O)[C@H](CCCN=C(N)N)NC(=O)[C@@H](N)CCCN=C(N)N)ccc12` [Arg-Arg-AMC] (H-Arg-Arg-{AMC}), the “turnover of the substrate” value in test [3] is listed as “no turnover”.

With `NC(=O)[C@@H](N)Cc1ccccc1` [phenylalaninamide], in the test on cathepsin C [8], the “inhibition of cathepsin C” value is recorded as “competitively inhibited”.

With `CC[C@H](N)C(=O)NC(C#N)Cc1ccccc1` (stereo partly shown) [compound 2, S-2-aminobutyryl-phenylalanine-nitrile], the inhibition constant Ki result (on native DPAP1 (nDPAP1) [5]; in test [4] (setting [9])) was “single-digit nanomolar” each time.

In the case of Arg-Arg-{ACC}, the “hydrolysis of the substrate” value (in test [1]; on native DPAP1 (nDPAP1) [2]) was “no hydrolysis was observed” throughout.

For the compound `CC(C)[C@H](N)C(=O)N[C@@H](CCCNC(=N)N)C(=O)Nc1ccc2c(CC(N)=O)cc(=O)oc2c1` [Val-Arg-ACC] (H-Val-Arg-{ACC}), the Km was 20 ± 1 µM in test [1] and 51 ± 8 µM in test [3]. Moreover, the results for the kcat (in test [1]; at native DPAP1 (nDPAP1) [2]; in test [3]) were 0.72 ± 0.02 s⁻¹, 3.5 ± 0.1 s⁻¹ and 180 ± 10 s⁻¹, respectively.

For `CC[C@H](C)[C@H](N)C(=O)N[C@@H](CCCNC(=N)N)C(=O)Nc1ccc2c(CC(N)=O)cc(=O)oc2c1` [Ile-Arg-ACC], in test [1], the Km was found to be 3.9 ± 0.2 µM and the kcat worked out at 0.072 ± 0.003 s⁻¹. Also, in test [3], the Km was found to be 28 ± 2 µM and the kcat was 17 ± 1 s⁻¹.

Consider `NC(Cc1ccccc1)C(=O)NCC(=O)O` (racemic) [DL-Phe-Gly], for which the “inhibition of cathepsin C” value in the test on cathepsin C [8] was “competitively inhibited”.

For the compound `Cc1cc(=O)oc2cc(NC(=O)[C@H](CCCN=C(N)N)NC(=O)[C@@H]3CCCN3)ccc12` [Pro-Arg-AMC] (H-Pro-Arg-{AMC}), the Km in test [1] was determined as 79 ± 2 µM; in test [3], 130 ± 10 µM. Besides, the values for the catalytic constant (kcat) (in test [1]; on native DPAP1 (nDPAP1) [2]; in test [3]) were 1.8 ± 0.1 s⁻¹, 6.2 ± 0.4 s⁻¹ and 490 ± 10 s⁻¹, respectively.
